KCNK3 inh = human KCNK3 channel inhibitors, primary screen, CHO cells, FluxOR thallium flux, B-score. 0.84% of 340,000 active. B-score at 10 µM. FluxOR fluorescence; active compounds read low. Potassium channel subfamily K member 3 (Homo sapiens), O14649;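 active means B-score under library mean minus 4 SD, starting fluorescence ratio at most library mean plus 5 SD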;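 further: more negative B-score means stronger inhibition of thallium flux through KCNK3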
KCNQ1 block = inhibitors of human KCNQ1 channel, primary screen, cell-based, thallium flux, high-throughput. Potassium voltage-gated channel subfamily KQT member 1 (Homo sapiens), P51787. B-score at 10 µM. 1.3% of 310,000 active. CHO-K1 KCNQ1, FluxOR thallium flux fluorescence; active compounds read high;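 active means compounds whose thallium flux B-score, printed positive for inhibition, exceeds three library SD while starting fluorescence stays within three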;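 further: channel opened by potassium depolarization with thallium stimulus after 20 min compound exposure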
Kir21 inh = inhibitors of mouse Kir2.1 inward-rectifier potassium channel. Inward rectifier potassium channel 2 (Mus musculus), P35561. HEK293-Kir2.1, FluxOR thallium flux fluorescence; active compounds read low. B-score at 10 µM. 0.85% of 310,000 active. AID 1672, 2009;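 active means fluorescence ratio B-score at or below minus 3 SD of library scores, with starting-brightness B-score within 2 SD, cut at about -4.2 in these data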;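 further: channel flux triggered by added potassium and thallium sulfate stimulus; B-score of peak minus minimum fluorescence over baseline after thallium stimulus; more negative B-score means stronger Kir2.1 block with less thallium influx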
hERG rescue = hERG rescue from dofetilide block, primary screen, cell-based, CHO-hERG, FluxOR thallium flux, dofetilide IC70; Voltage-gated inwardly rectifying potassium channel KCNH2 (Homo sapiens), Q12809; dofetilide IC70 present; 0.51% of 310,000 active; activation (rescue from dofetilide block), less the hit threshold, % at 10 µM;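 active means activation above the mean of controls blocked by dofetilide plus 5 SD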;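 further: thallium influx through hERG after potassium depolarization seen as dye fluorescence rise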
Target sequence (Q12809 whole entry, looked up): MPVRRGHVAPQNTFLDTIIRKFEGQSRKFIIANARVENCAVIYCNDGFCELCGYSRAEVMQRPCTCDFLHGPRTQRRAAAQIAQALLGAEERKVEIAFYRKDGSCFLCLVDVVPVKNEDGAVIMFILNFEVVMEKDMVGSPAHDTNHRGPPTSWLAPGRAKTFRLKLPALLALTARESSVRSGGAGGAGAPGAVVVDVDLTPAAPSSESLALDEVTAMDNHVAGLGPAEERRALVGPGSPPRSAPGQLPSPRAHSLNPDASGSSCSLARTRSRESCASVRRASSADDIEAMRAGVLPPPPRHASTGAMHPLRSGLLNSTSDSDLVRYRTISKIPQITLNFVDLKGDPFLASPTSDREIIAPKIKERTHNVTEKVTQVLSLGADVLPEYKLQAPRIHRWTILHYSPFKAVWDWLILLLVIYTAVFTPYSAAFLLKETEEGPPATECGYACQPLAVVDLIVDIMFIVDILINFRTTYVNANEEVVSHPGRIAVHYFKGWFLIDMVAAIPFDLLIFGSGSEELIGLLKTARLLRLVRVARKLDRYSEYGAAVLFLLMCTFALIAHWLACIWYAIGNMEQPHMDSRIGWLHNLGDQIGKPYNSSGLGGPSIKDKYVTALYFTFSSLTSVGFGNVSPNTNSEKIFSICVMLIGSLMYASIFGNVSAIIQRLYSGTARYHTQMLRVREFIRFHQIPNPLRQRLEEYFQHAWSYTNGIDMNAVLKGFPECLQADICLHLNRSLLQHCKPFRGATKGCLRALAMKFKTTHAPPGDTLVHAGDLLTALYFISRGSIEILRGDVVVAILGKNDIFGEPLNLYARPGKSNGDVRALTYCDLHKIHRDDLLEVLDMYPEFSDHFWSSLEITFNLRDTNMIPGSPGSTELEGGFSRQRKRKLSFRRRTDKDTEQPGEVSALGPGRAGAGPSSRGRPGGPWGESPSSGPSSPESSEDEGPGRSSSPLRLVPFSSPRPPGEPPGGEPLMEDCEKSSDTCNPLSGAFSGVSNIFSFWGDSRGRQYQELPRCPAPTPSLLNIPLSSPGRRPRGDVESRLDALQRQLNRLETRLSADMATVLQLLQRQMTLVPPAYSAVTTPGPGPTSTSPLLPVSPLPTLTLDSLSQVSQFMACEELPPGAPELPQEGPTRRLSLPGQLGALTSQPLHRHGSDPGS
KCNK9 inh = KCNK9 potassium channel inhibitors, primary screen, HEK293 cells, thallium flux; Potassium channel subfamily K member 9 (Homo sapiens), Q9NPC2; B-score at 10 µM; 1.2% of 310,000 active; FluxOR thallium flux fluorescence; active compounds read low;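 active means ratio B-score over 3 SD below the library mean, with starting fluorescence within 5 SD of its mean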;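 further: negative B-score means less thallium flux so channel inhibition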
KCNQ1 act = potentiators or activators of KCNQ1 channel, primary screen, cell-based, thallium flux, high-throughput | Potassium voltage-gated channel subfamily KQT member 1 (Homo sapiens), P51787 | CHO-K1 KCNQ1, thallium flux FluxOR fluorescence; active compounds read high | B-score at 10 µM | 0.35% of 310,000 active | AID 2648, 2010;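 active means fluorescence ratio B-score, a plate-corrected score, at least three library SD, with initial intensity B-score within 5 SD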
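Assay system: stable KCNQ1 CHO-K1 line; medium: assay buffer, equal DMSO in all wells; timing: 90 min dye loading and 20 min compound exposure, both at room temperature; technique: kinetic FluxOR thallium fluorescence, 10-s 1-Hz baseline, 110-s post-stimulus read; read-out basis: B score of baseline-normalized fluorescence ratio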
KCNQ1 block val = KCNQ1 potassium channel inhibitors, confirmation, cell-based, Tl flux, duplicate; shares compounds with KCNQ1 block; inhibition, % at 10 µM; 93% of 1,600 active; KCNQ1 cell line, FluxOR thallium flux fluorescence;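 active means primary screen active, with duplicate mean exceeding buffer control mean plus 3 SD of buffer wells, cut at about 28% in these data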;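 further: 0% = buffer control ratio and 100% = XE991 inhibitor control ratio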
CHO KCNQ1 ctr = thallium flux effects in parental CHO cells, counter-screen for KCNQ1 inhibitor project, cell-based, Tl flux; shares compounds with KCNQ1 block; parental CHO-K1, FluxOR thallium flux fluorescence ratio; active compounds read low; zero means no signal rise above baseline; fluorescence ratio (Tl flux) at 10 µM; 21% of 1,600 active;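 active means mean of duplicate thallium-flux fluorescence ratios in parental host cells more than 5 SD below the buffer control mean, cut at about 0.38 in these data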;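 further: ratio is peak minus minimum fluorescence divided by baseline fluorescence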
KCNQ2 inh = KCNQ2 channel inhibition, selectivity assay for KCNQ1 inhibitor project, cell-based; shares compounds with KCNQ1 block; KCNQ2 cells, FluxOR thallium flux fluorescence; inhibition, % at 10 µM; 71% of 1,600 active; AID 651746, 2012;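 active means mean percent inhibition of the KCNQ2 thallium signal more than 5 SD above the buffer-only control wells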;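 further: KCNQ2 expressed in CHO cells; 0% = buffer control wells and 100% = XE-991 inhibitor control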
KCNQ1-KCNE1 inh = KCNQ1/KCNE1 channel inhibition, selectivity assay for KCNQ1 inhibitor project, CHO-K1 cells, thallium flux, FluxOR; shares compounds with KCNQ1 block; AID 652147, 2013; 77% of 1,600 active; FluxOR thallium flux fluorescence; inhibition, % at 10 µM;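 active means mean percent inhibition of duplicate wells above the buffer-only control mean plus 3 SD of those controls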;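 further: 0% = buffer only wells and 100% = XE-991 inhibitor control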
Active calls of the source: *; i = inactive; / = no result given; + = active, no number. In the library only some 3.8% were active in any assay of this set; here they are far more common.

SMILES	KCNK3 inh	KCNQ1 block	Kir21 inh	hERG rescue	KCNK9 inh	KCNQ1 act	KCNQ1 block val	CHO KCNQ1 ctr	KCNQ2 inh	KCNQ1-KCNE1 inh
COc1ccc(C(=O)COC(=O)C(CC(C)C)N2C(=O)c3ccccc3C2=O)cc1 (configuration not stated)	i	i	-1.98	-13.3	i	i	/	/	/	/
COc1ccc(Nc2nc(NC(C)(C)C)nc(N3CCCC3)n2)c(OC)c1	i	8*	-0.26	-15.5	i	i	144.5*	0.321*	i	+
O=C(Cc1ccccc1)Nc1cccc(-c2nnc(-c3ccco3)o2)c1	i	i	0.93	-13.3	i	i	/	/	/	/
CCCCSc1nnc2c(n1)OC(C(=O)c1ccccc1)Nc1ccccc1-2 (configuration not stated)	/	i	-0.47	-16.3	i	i	/	/	/	/
O=C1C(Cl)=C(N2CCCCCC2)C(=O)N1c1ccc(Br)cc1	i	6*	1.61	-8.9	i	i	85.0*	0.4	101.3%*	100.5%*
COc1cccc(C(=O)Nc2cc(Cl)c(O)c(Cl)c2)c1	i	i	1.19	-4.6	i	i	/	/	/	/
Cc1ccc(NC(=O)/C(=C/c2cccc([N+](=O)[O-])c2)NC(=O)C2CCCCC2)c(C)c1	i	i	2.71	-9.5	i	i	/	/	/	/
O=C(COC(=O)c1ccc(O)cc1)Nc1ccc2c(c1)OCO2	i	/	/	/	/	/	/	/	/	/
Cc1ccc(Cn2nnc3c(=O)[nH]c(C4CCN(C(=O)Cc5cccs5)CC4)nc32)cc1	i	7*	-0.09	-10.8	i	i	0.0	0.494	i	i
O=C(O)C1CC=CCC1C(=O)Nc1ccc2c(c1)CCC2 (configuration not stated)	i	6*	0.11	-6.7	i	i	0.0	0.505	i	i
CCCCc1nc2cc(C(=O)N3CCN(c4nc(C)cnc4C)CC3)ccc2o1	i	i	-0.01	-3.3	i	i	/	/	/	/
Cc1ccc2nc(/N=C(\N)NC(=O)NC3CCCCC3)nc(C)c2c1	i	7*	0.82	-21.9	i	i	56.0*	0.518	i	i
CCOc1ccc(C(=O)C2CCN(C(=O)c3ccc([N+](=O)[O-])cc3)CC2)cc1	i	i	0.43	-7.8	i	i	/	/	/	/
CC1Sc2ccc(S(=O)(=O)N3CCC(C(=O)NCC(C)c4ccccc4)CC3)cc2NC1=O (configuration not stated)	i	7*	-0.23	-11.1	i	i	56.0*	0.528	i	i
Cc1cccc(C)c1OCc1cc(C(=O)N2CCC(C3CCCCC3)C2)no1 (configuration not stated)	i	7*	-0.44	-7.3	i	i	69.0*	0.444	i	109.5%*
COc1ccc(C(=O)CC(=O)C(=O)Nc2ccc(OC)c(Cl)c2)cc1	i	15*	-2.2	-24.4	-6.68*	i	0.0	0.613	i	i
Cc1ccc(N=Nc2c(N)[nH]n3c(=O)cc(-c4ccccc4)nc23)cc1	i	9*	1.02	-11.1	i	i	46.0*	0.485	i	87.0%*
